These results are taken from ChEMBL document CHEMBL1137588, “An evaluation of 3,4-methylenedioxy phenyl replacements in the aminopiperidine chromone class of MCHr1 antagonists” (Bioorg Med Chem Lett, 2007).

The target of series [1] is Melanin-concentrating hormone receptor (Homo sapiens, UniProt Q969V1+Q99705). The experiment in a line: Inhibition of MCH-mediated calcium release in IMR-32 cells. Format: functional, cell-based.
In series [2] the target is Melanin-concentrating hormone receptor 1 (Homo sapiens, UniProt Q99705). As to the kind of experiment: Displacement of 125I-MCH from MCH-R1 expressed in IMR-32 cells. Format: cell-based. A general note: In a radioligand displacement assay an active substance lowers the binding of a labelled ligand.
Series [3] has as its target Adenosine receptor A1 (Homo sapiens) (UniProt P30542). As to the kind of experiment: Inhibition of human adenosine A1 receptor at 10uM.
Series [4] has as its target Histamine H2 receptor (Homo sapiens) (UniProt P25021). The experiment in a line: Inhibition of histamine H2 receptor at 10uM.
Series [5] concerns the target Histamine H1 receptor (Homo sapiens) (UniProt P35367). The experiment in a line: Inhibition of histamine H1 receptor at 10uM.
Series [6] addresses Sodium-dependent noradrenaline transporter (Homo sapiens) (UniProt P23975). As to the kind of experiment: Inhibition of human norepinephrine transporter receptor at 10uM.
The target in series [7] is Muscarinic acetylcholine receptor M2 (Homo sapiens) (UniProt P08172). As to the kind of experiment: Inhibition of human muscarinic M2 receptor at 10uM.
The target in series [8] is Sodium-dependent dopamine transporter (Homo sapiens) (UniProt Q01959). As to the kind of experiment: Inhibition of human dopamine transporter at 10uM.
Series [9] deals with Adrenergic receptor alpha-2 (Homo sapiens) (UniProt P08913+P18825+P18089). The experiment in a line: Inhibition of adrenergic alpha 2 receptor at 10uM. Format: protein assay.
For series [10], the target named is D(1A) dopamine receptor (Homo sapiens) (UniProt P21728). As to the kind of experiment: Inhibition of human dopamine D1 receptor at 10uM.
Series [11] addresses Beta-2 adrenergic receptor (Homo sapiens) (UniProt P07550). The experiment in a line: Inhibition of adrenergic beta 2 receptor at 10uM.
For series [12], the target named is 5-hydroxytryptamine receptor 1A (Homo sapiens) (UniProt P08908). The experiment in a line: Inhibition of human serotonin 5HT1A receptor at 10uM.
Series [13] has as its target Sigma non-opioid intracellular receptor 1 (Homo sapiens) (UniProt Q99720). As to the kind of experiment: Inhibition of sigma receptor at 10uM.
The target in series [14] is 5-hydroxytryptamine receptor 1B (Homo sapiens) (UniProt P28222). As to the kind of experiment: Inhibition of serotonin 5HT1B receptor at 10uM.
Series [15] concerns the target Kappa-type opioid receptor (Homo sapiens) (UniProt P41145). As to the kind of experiment: Inhibition of human kappa opioid receptor at 10uM.
The next series deals with Cytochrome P450 3A4 (Homo sapiens, UniProt P08684). As to the kind of experiment: Inhibition of CYP3A4. Format: ADME. A digest of the protocol: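 Human hepatic microsomes; CYP3A4 activity followed as oxidation of [3H]-terfenadine. IC50 taken as the compound concentration giving competitive inhibition of this oxidation.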
Series [16] addresses Muscarinic acetylcholine receptor M1 (Homo sapiens) (UniProt P11229). As to the kind of experiment: Inhibition of human muscarinic M1 receptor at 10uM.
Series [17] addresses 5-hydroxytryptamine receptor 2A (Homo sapiens) (UniProt P28223). The experiment in a line: Inhibition of human serotonin 5HT2A receptor at 10uM.
Another series deals with L-type calcium channel (Homo sapiens, UniProt O60840+Q01668+Q13698+Q13936). The experiment in a line: Inhibition of L-type calcium channel at 10uM. Format: protein assay.
Series [18] deals with Adrenergic receptor alpha-1 (Homo sapiens) (UniProt P35348+P25100+P35368). The experiment in a line: Inhibition of adrenergic alpha 1 receptor at 10uM. Format: protein assay.
Series [19] deals with Voltage-gated inwardly rectifying potassium channel KCNH2 (Homo sapiens, UniProt Q12809).
A further series addresses hERG versus MCH receptor (Homo sapiens, UniProt Q12809+Q969V1). The experiment in a line: in vitro.
Series [20] is described as follows: Inhibition of calcium-activated potassium (SK) channel at 10uM.
A short description of series [21]: Inhibition of sodium channel at 10uM.

Chain of Melanin-concentrating hormone receptor 1 (Q99705 whole entry): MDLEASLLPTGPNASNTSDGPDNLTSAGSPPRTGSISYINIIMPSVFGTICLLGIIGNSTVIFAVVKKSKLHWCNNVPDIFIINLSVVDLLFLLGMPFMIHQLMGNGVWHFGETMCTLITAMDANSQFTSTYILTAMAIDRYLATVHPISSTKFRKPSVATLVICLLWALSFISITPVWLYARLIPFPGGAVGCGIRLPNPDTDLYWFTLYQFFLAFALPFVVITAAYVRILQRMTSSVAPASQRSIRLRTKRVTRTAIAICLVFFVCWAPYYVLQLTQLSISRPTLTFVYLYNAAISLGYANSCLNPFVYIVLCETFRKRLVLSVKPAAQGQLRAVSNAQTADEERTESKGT
Chain of Sodium-dependent dopamine transporter (Homo sapiens) (Q01959 whole entry): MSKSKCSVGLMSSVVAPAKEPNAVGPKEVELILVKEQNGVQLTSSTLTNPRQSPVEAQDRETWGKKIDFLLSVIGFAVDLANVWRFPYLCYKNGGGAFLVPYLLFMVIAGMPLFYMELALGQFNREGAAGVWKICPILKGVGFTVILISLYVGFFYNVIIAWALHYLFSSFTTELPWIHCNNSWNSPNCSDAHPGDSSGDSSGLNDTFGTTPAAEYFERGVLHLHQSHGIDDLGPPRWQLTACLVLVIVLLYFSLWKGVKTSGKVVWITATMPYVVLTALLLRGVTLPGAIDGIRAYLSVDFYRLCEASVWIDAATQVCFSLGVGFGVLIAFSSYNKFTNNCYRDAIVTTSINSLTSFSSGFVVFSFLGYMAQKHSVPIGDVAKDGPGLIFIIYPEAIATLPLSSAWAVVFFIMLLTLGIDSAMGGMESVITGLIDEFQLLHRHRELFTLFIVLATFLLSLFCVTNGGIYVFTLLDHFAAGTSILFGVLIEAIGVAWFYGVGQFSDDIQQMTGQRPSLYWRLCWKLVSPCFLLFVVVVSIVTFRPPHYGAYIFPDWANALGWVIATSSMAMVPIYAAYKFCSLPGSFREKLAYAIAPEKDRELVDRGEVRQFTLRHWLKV
Chain of Voltage-gated inwardly rectifying potassium channel KCNH2 (Q12809 whole entry): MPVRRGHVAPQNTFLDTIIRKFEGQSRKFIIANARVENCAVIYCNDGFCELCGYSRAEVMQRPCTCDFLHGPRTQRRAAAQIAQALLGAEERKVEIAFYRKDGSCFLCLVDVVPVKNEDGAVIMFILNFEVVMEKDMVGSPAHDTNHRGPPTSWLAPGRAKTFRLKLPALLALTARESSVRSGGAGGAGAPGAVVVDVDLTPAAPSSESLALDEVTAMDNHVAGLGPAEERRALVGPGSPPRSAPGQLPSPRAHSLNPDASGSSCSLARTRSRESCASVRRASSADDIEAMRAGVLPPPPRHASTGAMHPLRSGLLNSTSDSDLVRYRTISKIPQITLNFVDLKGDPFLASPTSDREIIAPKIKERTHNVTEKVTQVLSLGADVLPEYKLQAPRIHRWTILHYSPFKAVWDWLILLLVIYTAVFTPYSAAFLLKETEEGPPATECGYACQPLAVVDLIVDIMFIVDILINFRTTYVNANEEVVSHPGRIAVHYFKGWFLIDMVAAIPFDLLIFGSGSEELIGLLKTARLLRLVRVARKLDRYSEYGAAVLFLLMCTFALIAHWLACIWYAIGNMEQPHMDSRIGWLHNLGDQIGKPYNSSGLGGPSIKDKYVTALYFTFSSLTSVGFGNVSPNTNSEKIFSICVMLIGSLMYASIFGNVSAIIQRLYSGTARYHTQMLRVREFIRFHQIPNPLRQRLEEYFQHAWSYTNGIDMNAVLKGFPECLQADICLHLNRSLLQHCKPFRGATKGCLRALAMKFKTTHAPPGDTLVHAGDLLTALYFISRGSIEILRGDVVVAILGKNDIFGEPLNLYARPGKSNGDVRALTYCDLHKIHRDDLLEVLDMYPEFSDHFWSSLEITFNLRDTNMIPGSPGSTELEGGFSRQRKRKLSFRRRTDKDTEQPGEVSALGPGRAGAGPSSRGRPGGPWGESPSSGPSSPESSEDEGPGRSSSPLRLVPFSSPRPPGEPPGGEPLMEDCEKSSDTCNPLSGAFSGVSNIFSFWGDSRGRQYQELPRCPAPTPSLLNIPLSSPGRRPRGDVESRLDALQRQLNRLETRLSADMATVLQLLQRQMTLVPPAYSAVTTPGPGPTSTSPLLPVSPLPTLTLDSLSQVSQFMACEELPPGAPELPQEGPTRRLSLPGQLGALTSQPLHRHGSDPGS
Chain of Muscarinic acetylcholine receptor M2 (Homo sapiens) (P08172 whole entry): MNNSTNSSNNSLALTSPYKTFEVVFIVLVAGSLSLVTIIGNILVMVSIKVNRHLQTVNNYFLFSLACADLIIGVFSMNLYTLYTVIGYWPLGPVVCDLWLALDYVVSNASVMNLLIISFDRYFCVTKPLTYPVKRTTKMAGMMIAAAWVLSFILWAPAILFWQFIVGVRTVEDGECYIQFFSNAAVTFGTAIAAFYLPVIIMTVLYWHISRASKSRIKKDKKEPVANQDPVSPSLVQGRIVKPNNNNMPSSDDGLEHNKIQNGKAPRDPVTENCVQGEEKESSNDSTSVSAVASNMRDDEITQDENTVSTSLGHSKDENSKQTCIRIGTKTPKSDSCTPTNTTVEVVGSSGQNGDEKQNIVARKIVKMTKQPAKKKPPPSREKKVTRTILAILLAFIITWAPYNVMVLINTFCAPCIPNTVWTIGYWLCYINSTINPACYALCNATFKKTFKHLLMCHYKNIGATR
Chain of Sodium-dependent noradrenaline transporter (Homo sapiens) (P23975 whole entry): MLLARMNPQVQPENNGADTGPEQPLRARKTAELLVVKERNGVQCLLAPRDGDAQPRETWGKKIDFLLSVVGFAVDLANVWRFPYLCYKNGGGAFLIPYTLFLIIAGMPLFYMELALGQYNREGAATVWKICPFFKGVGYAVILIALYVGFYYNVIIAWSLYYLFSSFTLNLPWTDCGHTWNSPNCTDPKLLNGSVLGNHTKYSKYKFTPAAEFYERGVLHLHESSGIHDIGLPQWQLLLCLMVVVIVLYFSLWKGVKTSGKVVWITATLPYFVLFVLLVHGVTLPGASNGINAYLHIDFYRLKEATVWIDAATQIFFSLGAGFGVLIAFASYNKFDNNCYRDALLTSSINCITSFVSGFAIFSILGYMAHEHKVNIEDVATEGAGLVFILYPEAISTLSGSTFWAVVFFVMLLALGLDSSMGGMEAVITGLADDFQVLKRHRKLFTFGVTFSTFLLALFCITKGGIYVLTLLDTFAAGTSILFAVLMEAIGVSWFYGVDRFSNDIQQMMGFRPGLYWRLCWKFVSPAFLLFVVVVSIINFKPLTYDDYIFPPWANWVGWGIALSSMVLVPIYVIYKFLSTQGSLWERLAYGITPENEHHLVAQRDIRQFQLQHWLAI
Chain of Muscarinic acetylcholine receptor M1 (Homo sapiens) (P11229 whole entry): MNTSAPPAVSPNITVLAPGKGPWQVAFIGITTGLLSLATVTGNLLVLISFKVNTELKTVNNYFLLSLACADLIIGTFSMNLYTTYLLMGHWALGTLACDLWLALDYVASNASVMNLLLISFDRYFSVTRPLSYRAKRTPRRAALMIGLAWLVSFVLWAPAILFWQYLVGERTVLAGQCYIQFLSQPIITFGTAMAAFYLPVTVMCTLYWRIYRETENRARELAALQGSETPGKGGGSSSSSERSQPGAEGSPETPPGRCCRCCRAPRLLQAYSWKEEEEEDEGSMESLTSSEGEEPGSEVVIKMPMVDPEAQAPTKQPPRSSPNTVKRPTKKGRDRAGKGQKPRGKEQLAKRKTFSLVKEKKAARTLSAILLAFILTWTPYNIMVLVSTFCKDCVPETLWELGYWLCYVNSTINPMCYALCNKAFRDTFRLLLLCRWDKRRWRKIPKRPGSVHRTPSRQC
Chain of Beta-2 adrenergic receptor (Homo sapiens) (P07550 whole entry, looked up): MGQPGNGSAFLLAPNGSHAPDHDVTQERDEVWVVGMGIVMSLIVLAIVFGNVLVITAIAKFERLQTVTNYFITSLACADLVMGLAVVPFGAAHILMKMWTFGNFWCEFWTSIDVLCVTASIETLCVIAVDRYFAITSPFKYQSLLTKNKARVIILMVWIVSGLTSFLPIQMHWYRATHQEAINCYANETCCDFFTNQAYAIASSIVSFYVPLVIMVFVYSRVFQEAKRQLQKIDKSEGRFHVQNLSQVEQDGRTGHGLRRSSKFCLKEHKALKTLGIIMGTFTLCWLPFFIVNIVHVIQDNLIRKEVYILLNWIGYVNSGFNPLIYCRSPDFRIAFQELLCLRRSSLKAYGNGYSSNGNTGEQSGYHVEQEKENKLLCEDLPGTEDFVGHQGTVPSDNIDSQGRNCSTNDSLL
Chain of Histamine H1 receptor (Homo sapiens) (P35367 whole entry): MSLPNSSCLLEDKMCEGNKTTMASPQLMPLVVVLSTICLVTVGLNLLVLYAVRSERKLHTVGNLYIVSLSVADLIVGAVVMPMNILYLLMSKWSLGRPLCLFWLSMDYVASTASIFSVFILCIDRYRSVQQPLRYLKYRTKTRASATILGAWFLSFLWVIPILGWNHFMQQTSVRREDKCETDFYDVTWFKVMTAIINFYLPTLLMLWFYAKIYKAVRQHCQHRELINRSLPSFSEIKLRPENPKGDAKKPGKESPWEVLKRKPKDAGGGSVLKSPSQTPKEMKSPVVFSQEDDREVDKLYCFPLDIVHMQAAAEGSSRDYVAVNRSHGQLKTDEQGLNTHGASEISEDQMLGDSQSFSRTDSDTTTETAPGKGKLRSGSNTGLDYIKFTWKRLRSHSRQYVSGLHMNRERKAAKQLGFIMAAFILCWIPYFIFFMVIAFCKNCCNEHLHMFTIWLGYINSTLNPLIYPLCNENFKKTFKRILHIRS
Chain of Histamine H2 receptor (Homo sapiens) (P25021 whole entry): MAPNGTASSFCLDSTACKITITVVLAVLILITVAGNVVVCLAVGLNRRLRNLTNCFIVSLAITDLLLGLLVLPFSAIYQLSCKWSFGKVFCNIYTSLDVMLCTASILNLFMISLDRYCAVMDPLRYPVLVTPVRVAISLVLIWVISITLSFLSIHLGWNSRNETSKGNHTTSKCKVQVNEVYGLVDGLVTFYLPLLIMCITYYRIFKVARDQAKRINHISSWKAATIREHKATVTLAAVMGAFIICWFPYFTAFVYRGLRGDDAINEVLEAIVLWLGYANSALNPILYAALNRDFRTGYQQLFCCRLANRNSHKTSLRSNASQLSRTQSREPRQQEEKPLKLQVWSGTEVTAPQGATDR

One may read the IC50 as the midpoint of a concentration-inhibition curve. Take `CC(=O)Nc1ccc(CN2CCC(NC(=O)c3cc(=O)c4ccc(F)cc4o3)CC2)cc1`: the IC50 in series [1] is > 10000 nM.
Turning to `O=C1COc2cc(CN3CCC(NC(=O)c4cc(=O)c5ccc(F)cc5o4)CC3)ccc2N1`, the IC50 in [1] was 2410 nM; in [2], 166 nM.
Taken in the same sequence, the figures for `O=C(NC1CCN(Cc2ccc3cc[nH]c3c2)CC1)c1cc(=O)c2ccc(F)cc2o1` were 66 nM and 5 nM.
By inhibition is commonly meant the change of the read-out against control, counted positive when it falls. On to `O=C(NC1CCN(Cc2ccc3c(c2)OCO3)CC1)c1cc(=O)c2ccc(F)cc2o1`, for which the inhibition in [3] was 8%; in [4] it was 16%; in series [5], 65%; in series [6], 48%; in series [7] it was 42%; in [8] it was 26%. Besides, the inhibition in series [9] was 18%; in series [10], 43%; in series [11], 21%; in series [12], 48%; in series [13], 104%; in series [14], -6%. Further, the inhibition in [15] stood at 66%; in series [16] it was 55%; in [17], 17%; in series [18], 32%. Further, the IC50 at Cytochrome P450 3A4 stood at 23500 nM. For the same compound, the inhibition at 10 µM at L-type calcium channel is 31%.
Consider `CCc1nc2ccc(CN3CCC(NC(=O)c4cc(=O)c5ccc(F)cc5o4)CC3)cc2o1`, for which the IC50 in series [19] is 26700 nM; in series [1] it was > 10000 nM; in [2], 1270 nM. In addition, at hERG versus MCH receptor, the selectivity ratio is 2.
In the case of `O=C(NC1CCN(Cc2ccc3ncoc3c2)CC1)c1cc(=O)c2ccc(F)cc2o1`, the IC50 in [1] came to 106 nM; in series [2], 10 nM.
Taken in the same sequence, the figures for `CC(=O)Nc1cccc(CN2CCC(NC(=O)c3cc(=O)c4ccc(F)cc4o3)CC2)c1` were 551 nM and 47 nM.
Take `Cn1c(=O)ccc2ccc(CN3CCC(NC(=O)c4cc(=O)c5ccc(F)cc5o4)CC3)cc21`: the results for the IC50 in series [19], in series [1] and in [2] were 47400 nM, 44 nM and 3 nM, respectively. Besides, the selectivity ratio on hERG versus MCH receptor stood at 1030.
Take `O=C(NC1CCN(Cc2ccc3ccc(=O)oc3c2)CC1)c1cc(=O)c2ccc(F)cc2o1`: the inhibition came out at 11% in [3]; 21% in [4]; 36% in series [5]; 17% in series [20]; 45% in series [6]; 15% in [7]. For the same compound, the inhibition in [8] stood at 67%; in [9], 28%; in series [10], 7%; in [11], 16%; in series [12], 25%; in series [13], 37%. The inhibition in [21] was 72%; in series [14], 5%; in [15] it was 43%; in series [16], 16%; in [17] it was -10%; in [18], 13%. In addition, the values for the IC50 in series [1] and in series [2] were 46 nM and 1 nM, respectively. The inhibition at 10 µM on L-type calcium channel is 10%.
Consider `O=C(NC1CCN(Cc2ccc3oc(=O)[nH]c3c2)CC1)c1cc(=O)c2ccc(F)cc2o1`, for which the IC50 was determined as 569 nM in series [1] and 43 nM in [2].
